Experimental data from ChEMBL document CHEMBL1795244, “Preliminary evaluation of a 3H imidazoquinoline library as dual TLR7/TLR8 antagonists” (Bioorg Med Chem, 2011).
Active and inactive are the calls of the source. The rule behind the calls is not given here.

Experiments:
[1] = target: T1, Toll-like receptor 7 (Homo sapiens, UniProt Q9NYK1); experiment: Antagonist activity at TLR7 expressed in HEK293 cells co-transfected with NF-kappaB/sAP gene assessed as inhibition of 1 ug/ml of gardiquimod-induced NF-kappaB activation by reporter gene assay; assay type: functional, cell-based
T1 sequence (Q9NYK1 whole entry): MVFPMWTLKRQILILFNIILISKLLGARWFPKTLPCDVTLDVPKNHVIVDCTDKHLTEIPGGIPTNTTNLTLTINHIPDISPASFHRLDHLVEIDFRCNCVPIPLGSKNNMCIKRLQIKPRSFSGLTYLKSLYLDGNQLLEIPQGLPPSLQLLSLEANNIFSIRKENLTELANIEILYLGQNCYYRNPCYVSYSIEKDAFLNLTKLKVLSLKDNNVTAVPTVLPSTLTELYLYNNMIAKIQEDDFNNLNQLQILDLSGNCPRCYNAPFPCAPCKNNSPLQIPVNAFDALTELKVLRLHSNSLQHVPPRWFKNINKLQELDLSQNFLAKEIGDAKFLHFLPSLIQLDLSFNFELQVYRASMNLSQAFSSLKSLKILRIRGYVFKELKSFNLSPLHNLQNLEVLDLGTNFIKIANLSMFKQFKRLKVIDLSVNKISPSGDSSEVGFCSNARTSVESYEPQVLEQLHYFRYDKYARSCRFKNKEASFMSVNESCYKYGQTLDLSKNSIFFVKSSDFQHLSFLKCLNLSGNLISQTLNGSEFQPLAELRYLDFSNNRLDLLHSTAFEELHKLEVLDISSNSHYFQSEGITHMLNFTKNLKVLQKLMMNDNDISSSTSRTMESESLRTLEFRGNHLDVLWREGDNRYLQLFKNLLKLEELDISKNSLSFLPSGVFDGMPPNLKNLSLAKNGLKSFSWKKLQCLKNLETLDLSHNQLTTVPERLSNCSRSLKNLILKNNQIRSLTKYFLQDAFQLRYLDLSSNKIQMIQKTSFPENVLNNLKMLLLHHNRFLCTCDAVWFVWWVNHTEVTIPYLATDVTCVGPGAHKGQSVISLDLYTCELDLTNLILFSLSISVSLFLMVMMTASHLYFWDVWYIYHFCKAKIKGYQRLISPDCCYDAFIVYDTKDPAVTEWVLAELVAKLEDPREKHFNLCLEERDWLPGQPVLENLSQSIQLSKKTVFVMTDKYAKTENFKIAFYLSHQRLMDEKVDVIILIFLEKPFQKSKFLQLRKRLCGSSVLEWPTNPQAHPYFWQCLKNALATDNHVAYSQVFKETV
Outline: (§1)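 HEK-Blue-7 cells (HEK293 stably carrying TLR7 plus NF-κB/AP-1-driven secreted alkaline phosphatase), kept in selection medium with zeocin and normocin. Seeded at ~10⁵ cells/mL and grown to confluency, then stimulated with gardiquimod 1 μg/mL while serially diluted compounds were added at the same time (highest 250 μM). Incubated overnight; supernatant sAP read with chromogen at 620 nm; duplicates or quadruplicates.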

[2] = target: T2, Toll-like receptor 8 (Homo sapiens, UniProt Q9NR97); experiment: Antagonist activity at TLR8 expressed in HEK293 cells co-transfected with NF-kappaB/sAP gene assessed as inhibition of CL075-induced NF-kappaB activation by reporter gene assay; assay type: functional, cell-based
T2 sequence (Q9NR97 whole entry): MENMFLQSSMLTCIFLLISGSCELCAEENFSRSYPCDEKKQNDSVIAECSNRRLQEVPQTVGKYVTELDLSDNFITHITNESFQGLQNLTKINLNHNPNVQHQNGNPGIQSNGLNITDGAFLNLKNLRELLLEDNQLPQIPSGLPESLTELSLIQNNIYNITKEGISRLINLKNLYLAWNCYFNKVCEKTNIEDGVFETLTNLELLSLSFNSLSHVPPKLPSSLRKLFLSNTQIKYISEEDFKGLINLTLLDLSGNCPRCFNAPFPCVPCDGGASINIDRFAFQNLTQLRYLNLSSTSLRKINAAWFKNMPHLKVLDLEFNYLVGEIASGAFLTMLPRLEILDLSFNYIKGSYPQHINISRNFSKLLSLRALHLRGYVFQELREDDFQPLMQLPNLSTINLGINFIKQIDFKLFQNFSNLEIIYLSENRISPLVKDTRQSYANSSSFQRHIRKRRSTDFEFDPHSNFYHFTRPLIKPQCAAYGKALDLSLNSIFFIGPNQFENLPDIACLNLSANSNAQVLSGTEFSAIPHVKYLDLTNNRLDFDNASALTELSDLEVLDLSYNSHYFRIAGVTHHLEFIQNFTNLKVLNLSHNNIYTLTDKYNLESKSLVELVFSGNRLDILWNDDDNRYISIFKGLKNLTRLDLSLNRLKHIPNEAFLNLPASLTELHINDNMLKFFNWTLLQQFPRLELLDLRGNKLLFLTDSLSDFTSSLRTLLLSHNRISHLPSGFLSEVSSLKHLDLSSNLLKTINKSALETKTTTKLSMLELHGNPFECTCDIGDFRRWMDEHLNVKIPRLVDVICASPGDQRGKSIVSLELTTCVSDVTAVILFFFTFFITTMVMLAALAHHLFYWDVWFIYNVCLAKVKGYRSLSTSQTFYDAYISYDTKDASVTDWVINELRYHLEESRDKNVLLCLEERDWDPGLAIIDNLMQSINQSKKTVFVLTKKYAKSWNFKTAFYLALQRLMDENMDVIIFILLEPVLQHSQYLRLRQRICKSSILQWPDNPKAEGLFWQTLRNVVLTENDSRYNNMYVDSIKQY

[3] = target: T3, Toll-like receptor 7 (Homo sapiens) (UniProt Q9NYK1); experiment: Antagonist activity at TLR7 expressed in HEK293 cells co-transfected with NF-kappaB/sAP gene assessed as inhibition of gardiquimod-induced NF-kappaB activation at 250 uM by reporter gene assay; assay type: functional, cell-based; outline: as §1
T3 sequence (whole entry): T1 sequence (Q9NYK1 whole entry)

[4] = target: Toll-like receptor 8 (Homo sapiens) (UniProt Q9NR97); experiment: Antagonist activity at TLR8 expressed in HEK293 cells co-transfected with NF-kappaB/sAP gene assessed as inhibition of CL075-induced NF-kappaB activation at 250 uM by reporter gene assay
[5] = target: T1, Toll-like receptor 7; experiment: Antagonist activity at TLR7 expressed in HEK293 cells co-transfected with NF-kappaB/sAP gene assessed as inhibition of 250 ng/ml of gardiquimod-induced NF-kappaB activation by reporter gene assay

IC50 [1]	IC50 [2]	inhibition [3]	inhibition [4]	IC50 [5]	Compound
28 µM	59.6 µM				CCNCc1nc2c3ccccc3ncc2n1Cc1ccc(OC)cc1
30.4 µM					CCNCc1nc2c3ccccc3ncc2n1C
26.1 µM	28.1 µM				C#CCn1c(CNCC)nc2c3ccccc3ncc21
		inactive	inactive		CCNCc1nc2c3ccccc3ncc2n1CCCO
	37.2 µM	inactive			OCCCn1c(-c2ccccc2)nc2c3ccccc3ncc21
19.9 µM	40 µM				COc1ccc(Cn2c(C3CCCCC3)nc3c4ccccc4ncc32)cc1
	38.7 µM	inactive			CC(C)(O)Cn1c(C2CCCCC2)nc2c3ccccc3ncc21
19.4 µM					CCCCCCCCCc1nc2c3ccccc3ncc2n1Cc1ccc(OC)cc1
	20.3 µM	inactive			OCCCn1c(C2CCCCC2)nc2c3ccccc3ncc21
8.58 µM	10.1 µM				C#CCn1c(CCCCCCCCC)nc2c3ccccc3ncc21
10.1 µM					CCCCCCCCCc1nc2c3ccccc3ncc2n1C
	38.4 µM	inactive			CC(C)(O)Cn1c(-c2ccccc2)nc2c3ccccc3ncc21
	46.5 µM	inactive			CCNCc1nc2c3ccccc3[n+]([O-])cc2n1CC(C)(C)O
		inactive	inactive		COc1ccc(Cn2c(-c3ccccc3)nc3c4ccccc4ncc32)cc1
22 µM	24.3 µM				Cn1c(C2CCCCC2)nc2c3ccccc3ncc21
	4.81 µM	inactive			CCCCCCCCCc1nc2c3ccccc3ncc2n1CCCO
14.4 µM					CCCCCCCCCc1nc2c3ccccc3ncc2n1CC(C)(C)O
21.9 µM	21.1 µM				C#CCn1c(C2CCCCC2)nc2c3ccccc3ncc21
2.79 µM	4.55 µM			0.82 µM	COc1ccc(Cn2c(-c3ccccc3)nc3c4ccccc4[n+](Cc4ccc(OC)cc4)cc32)cc1
21.6 µM	25.8 µM				Cn1c(-c2ccccc2)nc2c3ccccc3ncc21
14.8 µM	13.7 µM				C#CCn1c(-c2ccccc2)nc2c3ccccc3ncc21
	21.2 µM	inactive			CCNCc1nc2c3ccccc3nc(NC(=O)c3ccccc3)c2n1CC(C)(C)O
